Efflux pump mplx: inhibitors of Candida antifungal efflux pumps expressed in yeast; inhibition, % at 10 µM; S. cerevisiae Candida pump triplex, Nile Red efflux; AID 485275; 0.44% of 330,000 active;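 active = plate passing quality check with inhibition over a set limit, or well fluorescence over plate mean plus 4 SD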;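 note: Nile Red retained in pooled yeast measured as flow cytometry median fluorescence; 0% = buffer negative control and 100% = Enniatin B positive control; higher means more Nile Red kept so more efflux inhibition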
Cneo AK release: Cryptococcus neoformans lysis via adenylate kinase release; C. neoformans lysis, adenylate kinase release luminescence, 4 h; normalised: neutral wells 0, clomiphene wells 100; lysis activity, % at 15 µM; 0.2% of 360,000 active; AID 651654;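 active = mean lysis activity across replicates of at least 80%, whatever share of replicates individually reach that level; inactive = mean lysis activity below 80%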
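Assay system: Cryptococcus neoformans yeast cells / Dosing: single-point compound dose / Timing: 4 h at 37 °C static, read 1 h later / Measured by: luminescence of released adenylate kinase using an AK detection reagent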
SUMO Mot1 rescue: inhibitors of SUMOylation pathway: yeast Mot1-301 growth rescue. growth rescue, % at 18.8 µM. S. cerevisiae Mot1-301 growth rescue, ATP luminescence, 38.5C; percent above DMSO median, 100 means doubled. 1% of 320,000 active;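 active = every valid replicate shows activation above 250% relative to neutral control wells; inactive = the rest, any valid replicate at or below 250%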;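 note: OY570 slx delta 5 strain wells were the positive control but not used for scaling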
Statin myotox sup: suppressors of simvastatin-induced myotoxicity in C2C12 myotubes; ATP luminescence, 48 h; scaled: DMSO 0, geranylgeraniol control 100; rescue of ATP level, % at 7.49 µM; 0.78% of 330,000 active;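 active = mean ATP rescue above about 67%, or every replicate alone reaching that limit, limit read from the data, passing the limit was not always enough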;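 note: myotubes were challenged with 10 µM simvastatin during compound exposure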
* = called active by the depositor; . = no result given. Hits are enriched below; roughly 1.8% of the tested compounds scored in any of these assays.

SMILES | Efflux pump mplx | Cneo AK release | SUMO Mot1 rescue | Statin myotox sup
Cc1noc(C)c1S(=O)(=O)N1CCC(C(=O)N2CCN(c3ccccc3Cl)CC2)CC1 | 0 | 0 | 203 | 137*
CCOC(=O)N1CCN(c2ncnc3c2oc2nc(C(C)C)c4c(c23)CCC4)CC1 | 0 | -4 | -8 | 5
O=C(Nc1ncn[nH]1)c1c(Cl)ccc(Cl)c1Cl | 0 | -1 | -21 | 153*
O=C(CSc1nnc(NC(=O)c2c(F)cccc2F)s1)NCc1ccc(F)cc1 | 0 | 0 | 670* | .
Cc1noc(C)c1S(=O)(=O)Nc1ccc2c(c1)CC(=O)N([C@@H](C)CO)C[C@H](C)[C@H](CN(C)C(=O)Nc1ccc3c(c1)OCO3)O2 | . | 1 | . | 13
CCOCCOC(=O)c1[nH]c2c(c1C)C(=O)CC(c1cc(OC)c(OC)c(OC)c1)C2 (centres undefined) | 0 | 3 | 1 | -7
COc1ccc(S(=O)(=O)N(C)C[C@@H]2Oc3ccc(NS(=O)(=O)c4ccc(Cl)cc4)cc3CC(=O)N([C@H](C)CO)C[C@@H]2C)cc1 | . | 1 | . | 21
COc1ccccc1NS(=O)(=O)c1cc(NC(=S)NCCN2CCOCC2)ccc1N1CCOCC1 | 0 | . | -13 | -6
O=C(CCl)Nc1cc2[nH]c(=O)[nH]c2cc1Br | 0 | . | 3 | .
Cc1cc(Cl)c2oc(C(=O)N3CCN(c4ccncc4)CC3)c(C)c2c1 | 0 | 60 | 450* | -70
C=CCc1cc(/C=C/c2nc(O)c([N+](=O)[O-])c(=O)[nH]2)cc(OC)c1O | 0 | . | 523* | .
CC(=O)OCc1ccccc1Sc1ccccc1C(=O)NCc1ccccc1 | 0 | . | 4 | .
CCOC(=O)c1nn(-c2ccccc2)c(=O)c2c(N)scc12 | 0 | 3 | 332* | -14
CCOC(=O)N1CCC(NS(=O)(=O)c2ccc3c(c2)oc(=O)n3C)CC1 | 0 | 4 | -9 | 11
C[C@@H]1CN([C@@H](C)CO)C(=O)Cc2cc(NC(=O)Nc3cccc4ccccc34)ccc2O[C@@H]1CN(C)S(=O)(=O)c1cccs1 | . | 95* | . | 47
COc1ccccc1C(=O)Nc1ccc2c(c1)C(=O)N(C)C[C@H](OC)[C@@H](C)CN(CC1CC1)[C@@H](C)CO2 | . | 96* | . | 13

Assay outcomes (PubChem)
